Among the data in PubChem BioAssay AID651952 (The Scripps Research Institute Molecular Screening Center, 2012) are inhibition values, retold here.

Screen size: about 2,400 compounds; about 940 (39%) were called active. A selection follows. Unmarked numbers belong to inactive results.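 How the source made its calls: active means inhibition above the plate's mean compound inhibition plus 3 SD, computed per plate (cut at about 22% in these data); inactive means the rest.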

A short description of this experiment: inhibition of ATP-evoked calcium response in CHO-Ga16 cells, counter-screen for TAAR1 agonist project, cell-based, fluorescence (AID 651952).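 Further: 0% = EC80 ATP with DMSO and 100% = DMSO wells without ATP.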 The settings on record: CHO-Ga16 ATP-induced calcium, Fluo-8 fluorescence; at 3 µM; hits give high values. The method in brief:
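replicates = triplicate wells per compound | material = CHO-Gα16 parent cell line without hTAAR1 | incubation = 17–24 h seeding, dye 75 min 37 °C, 30 min RT | measure = percent inhibition from peak-to-pre-ATP-basal fluorescence ratio, scaled between controls | signal = Fluo-8 fluorescence, Ex 470–495 nm, Em 515–575 nm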
A general note: A counterscreen serves to expose hits that act by an unwanted route or on another target.
For the compound `CCc1c(-c2ccccc2OC)ncn1CCc1ccccc1OC`, the inhibition was 3.45%.
Regarding `CCCn1c(O)c(CN2CCCC(C)C2)c(C)c(C#N)c1=O` (configuration not stated), the inhibition is 11.4%.
As to `CCCc1cc(C(=O)Nc2ccc(C(=O)OC)cc2)cs1`, the inhibition is 11.2%.
As to `CCCC1CCC(=NNC(=S)NCCc2ccccc2)CC1` (configuration not stated), the inhibition was 13.2%.
Take `CN(C(=O)CN(CCO)CC(=O)N(C)C(C)(C)Cc1ccccc1)C(C)(C)Cc1ccccc1`: the inhibition is 74.1% (active).
Consider `NC[C@H](Cc1ccccc1)NCCc1cc(C(F)(F)F)cc(C(F)(F)F)c1`, for which the inhibition is 9.31%.
For `Nc1nnn(CC(=O)N/N=C/c2ccccc2)n1`, the inhibition was 0.58%.
Consider `CSc1nc(N)c(C#N)c(-c2ccccc2Cl)c1C#N`, for which the inhibition was 23.4% (active).
Next, `Oc1ccc2ccc3cccc[n+]3c2c1`: 33.9% (active); `Cc1cc2nc3c(=O)[nH]c(=O)nc-3n(C[C@H](O)[C@H](O)[C@H](O)CO)c2cc1C`: 60.5% (active).
On to `CCCCC(=O)NNC(=S)NC(=O)C(c1ccccc1)c1ccccc1`, for which the inhibition was 91% (active).
Next, `COc1cccc(N(CC(=O)N2CCc3ccccc3C2)S(C)(=O)=O)c1`: 12.7%.
As for `CCCCCc1c(-c2ccc(OC)c(OC)c2)ncn1CCc1ccccc1OC`, the inhibition was 44.5% (active).
`O=C(NCCc1ccccc1)Oc1ccc(Cl)cc1`: the inhibition was 11%.
As to `CCN(CC)c1ccc2oc(=O)c(C)nc2c1`, the inhibition is 37.7% (active).
In the case of `C[C@H](NC(=O)c1ccccc1)C(=O)OCC(=O)c1c[nH]c2ccccc12`, the inhibition is -1.32%.
To `CCC(C(=O)Nc1ccc(C(C)C)cc1)c1ccccc1` (configuration not stated) belongs 68% (active); to `CCCCCc1c(Cc2ccccc2)ncn1CCc1ccccc1OC`, 30.6% (active).
Turning to `COc1ccc(NC(=O)C(=O)NCC(c2ccco2)N2CCc3ccccc3C2)cc1` (configuration not stated), the inhibition is 9.37%.
Take `Nc1nonc1-n1nnc(C(=O)N/N=C/c2ccc(Cl)cc2)c1-c1ccc2c(c1)OCO2`: the inhibition was -0.91%.
On to `O=C(Nc1ccncc1)Nc1ccc(F)cc1`, for which the inhibition was 12.7%.
Next, `Cc1ccccc1NC(=S)NC(=O)Cc1ccc(Cl)cc1`: 44.5% (active).

A word on the inhibition: it is the relative decrease from the control value, in per cent.
